The text below walks through data of ChEMBL document CHEMBL4828745, “Discovery and Structure-Activity Relationships of Quinazolinone-2-carboxamide Derivatives as Novel Orally Efficacious Antimalarials” (J Med Chem, 2021).

Bounds are passed on as bounds.

Series [1] can be described thus: Cytotoxicity against human HEK293 cells assessed as cell viability incubated for 72 hrs by Alamar blue assay. It counts as cell-based. The essentials:
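HEK293 cells handled with the same incubation, compound addition and timing as the 72 h parasite assay. Alamar Blue, diluted in growth medium, was incubated 4 h at 37 °C/5% CO2, then 20 h at room temperature before plate read.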
Background: The colour change of resazurin is a common sign of viable cells or microbes.

Series [2] in a line: Intrinsic clearance in human liver microsomes at […] by LC-MS/MS analysis. Type of series: ADME, Microsome. The procedure, abridged:
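Liver microsomes (human, mouse or rat) at 0.4 mg/mL protein, 37 °C, with an NADPH-regenerating system. Compound at 0.25 or 0.5 μM. Acetonitrile/diazepam quench, LC-MS quantitation. CLint from the first-order degradation rate constant.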
Background: Liver microsomes are a subcellular fraction often used to study metabolism.

A short description of series [3]: Apparent permeability of the compound from apical to basolateral side in human Caco-2 cells at 20 uM measured after 120 mins by LC-MS analysis. Type of series: ADME, cell-based. The procedure, abridged: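 Caco-2 monolayers, apical-to-basolateral direction, in pH 7.4 HBSS with 20 mM HEPES on both sides. Donor at nominal 20 μM, 0.1% DMSO final. Flux followed over 120 min. Quantified by LC-MS with mass balance to derive Papp.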
(In general: Caco-2 cells form a polarised layer with tight junctions and transporters.)

A short description of series [4]: Kinetic solubility of the compound in pH 6.5 phosphate buffer by nephelometry. Type of series: physicochemical. As to conditions: read-out: Kinetic_solubility. The procedure, abridged: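 DMSO stock spiked into pH 6.5 phosphate buffer (1% DMSO final). After 30 min, solubility range estimated by nephelometry.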
The nature of series [5]: Stability in Sprague-Dawley rat plasma assessed as compound remaining at 1000 ng/ml after 2 hrs by LC-MS analysis. It counts as ADME, cell-free. Particulars: read-out: Stability. The procedure, abridged: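 Pooled plasma (human, 3 donors; or male Sprague Dawley rat) spiked to nominal 1000 ng/mL, with at most 0.2% DMSO and 0.4% acetonitrile final. Held at 37 °C with timed aliquots. LC-MS against matrix standards with diazepam internal standard. Percent remaining is relative to the 5 min sample.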

The nature of series [6]: Fraction unbound in human plasma. It counts as ADME, cell-free. The procedure, abridged: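 Human plasma protein binding measured by rapid equilibrium dialysis.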
For another series, the target named is CYP2C9 (Homo sapiens, UniProt P11712). Description: Inhibition of CYP2C9 (unknown origin) at 10 uM by UPLC-MS analysis relative to control. Type of series: ADME. The procedure, abridged: (§1)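 Human liver microsomes, using a substrate-specific metabolite approach. Test compound at 1 and 10 μM. Reference inhibitors: furafylline (1A2), sulfaphenazole (2C9), quinidine (2D6), ketoconazole (3A4). Specific metabolites quantified by UPLC-MS. Percent inhibition relative to incubation without inhibitor.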

The target in the next series is CYP2D6 (Homo sapiens, UniProt P10635). As to the kind of experiment: Inhibition of CYP2D6 (unknown origin) at 10 uM by UPLC-MS analysis relative to control. It counts as ADME. The procedure, abridged:
as §1

Series [7] addresses Voltage-gated inwardly rectifying potassium channel KCNH2 (Homo sapiens, UniProt Q12809). Description: Inhibition of human ERG by QPatch automated patch clamp system. The procedure, abridged: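 hERG current recorded on a QPatch automated patch clamp at four concentrations in 0.5-log steps.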
Series [8] has as its system Plasmodium falciparum. Description: Antiplasmodial activity against liver stage Plasmodium falciparum NF54 sporozoites infected in human hepatocytes assessed as parasite killing measured after 96 hrs by schizont assay. It counts as functional, organism-based. As to conditions: NF54, 96 h.
The test system of series [9] is Plasmodium falciparum. As to the kind of experiment: Antiplasmodial activity against liver stage Plasmodium falciparum NF54 sporozoites infected in human hepatocytes assessed as maximal parasite killing measured after 96 hrs by schizont assay relative to control. Type of series: functional.
For series [10], the system named is Plasmodium falciparum. As to the kind of experiment: Antimalarial activity against wild type Plasmodium falciparum Dd2 assessed as inhibition of parasite growth incubated for […] by [3H]hypoxanthine incorporation assay based liquid scintillation counting method. Type of series: functional, organism-based. The procedure, abridged:
(§2)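 Genetically engineered P. falciparum lines carried mutations introduced into the Dd2 wild-type strain, which was tested alongside them. Growth inhibition was read by [3H]hypoxanthine incorporation over 72 h. IC50 is the mean of two independent biological replicates. Chloroquine and artesunate served as controls.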

The test system of series [11] is Plasmodium falciparum. As to the kind of experiment: Antimalarial activity against Plasmodium falciparum Dd2 ELQ-300 mutant harbouring Pf-cytB assessed as inhibition of parasite growth incubated for […] by [3H]hypoxanthine incorporation assay based liquid scintillation counting method. It counts as functional, organism-based. The essentials:
as §2

The subject of series [12] is Plasmodium falciparum. Description: Antimalarial activity against Plasmodium falciparum Dd2 DDD498 mutant harbouring Pf-cytB assessed as inhibition of parasite growth incubated for […] by [3H]hypoxanthine incorporation assay based liquid scintillation counting method. It counts as functional, organism-based. The procedure, abridged:
as §2

The test system of series [13] is Plasmodium falciparum. As to the kind of experiment: Antimalarial activity against Plasmodium falciparum 3D70087/N9 infected in humanized NODscidlL2Rgamma null mouse model assessed as reduction in parasitemia at 50 mg/kg, po for 4 consecutive days measured after 7 days of post infection relative to control. It counts as functional. As to conditions: 3D70087/N9, po, 96 h, time 4 day. The procedure, abridged:
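P. falciparum humanized SCID mouse model. Monosodium tetrahydrate salt given orally at 50 or 100 mg/kg on 4 consecutive days, n = 2 mice per group. Parasitemia read at day 7 post infection versus untreated controls.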

A short description of series [14]: Toxicity in SCID mouse infected with Plasmodium falciparum 3D70087/N9 at 50 to 100 mg/kg, po for 4 consecutive days measured after 7 days of post infection. Type of series: organism-based. Particulars: in vivo, 96 h, dose 50-100 mg/kg, time 4 day.
Series [15] has as its system Plasmodium falciparum. Description: Antimalarial activity against Plasmodium falciparum Dd2 […] mutant harbouring Pf-car1 assessed as inhibition of parasite growth incubated for […] by [3H]hypoxanthine incorporation assay based liquid scintillation counting method. Type of series: functional, organism-based. The essentials:
as §2

CYP2D6, sequence (P10635 whole entry): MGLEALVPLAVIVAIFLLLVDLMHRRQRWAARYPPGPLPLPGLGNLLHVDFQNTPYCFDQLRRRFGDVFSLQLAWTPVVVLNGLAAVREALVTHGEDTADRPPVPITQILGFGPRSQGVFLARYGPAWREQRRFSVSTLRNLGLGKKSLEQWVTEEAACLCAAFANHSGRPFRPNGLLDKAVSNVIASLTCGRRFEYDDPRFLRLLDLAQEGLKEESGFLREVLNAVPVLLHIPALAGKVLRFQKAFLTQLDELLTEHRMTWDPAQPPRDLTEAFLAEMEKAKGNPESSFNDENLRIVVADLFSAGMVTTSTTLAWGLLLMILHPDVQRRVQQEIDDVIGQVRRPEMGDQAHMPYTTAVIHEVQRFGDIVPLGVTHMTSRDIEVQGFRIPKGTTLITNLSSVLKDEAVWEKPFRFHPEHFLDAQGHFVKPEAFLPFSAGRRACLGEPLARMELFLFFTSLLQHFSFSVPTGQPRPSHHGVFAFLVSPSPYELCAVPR
CYP2C9, sequence (P11712 whole entry): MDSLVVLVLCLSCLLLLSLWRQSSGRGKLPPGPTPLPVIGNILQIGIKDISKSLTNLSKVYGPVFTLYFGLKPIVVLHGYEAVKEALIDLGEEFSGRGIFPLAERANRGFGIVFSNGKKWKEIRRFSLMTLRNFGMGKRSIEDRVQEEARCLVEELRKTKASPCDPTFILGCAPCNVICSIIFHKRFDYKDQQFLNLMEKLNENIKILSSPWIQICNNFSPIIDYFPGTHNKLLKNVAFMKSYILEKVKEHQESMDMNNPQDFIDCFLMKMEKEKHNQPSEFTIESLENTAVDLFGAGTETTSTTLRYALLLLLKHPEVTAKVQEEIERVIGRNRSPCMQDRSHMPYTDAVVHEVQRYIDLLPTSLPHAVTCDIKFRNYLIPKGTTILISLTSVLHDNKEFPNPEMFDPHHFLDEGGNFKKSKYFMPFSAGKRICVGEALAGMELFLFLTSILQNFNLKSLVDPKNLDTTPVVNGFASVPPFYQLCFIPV
Voltage-gated inwardly rectifying potassium channel KCNH2, sequence (Q12809 whole entry): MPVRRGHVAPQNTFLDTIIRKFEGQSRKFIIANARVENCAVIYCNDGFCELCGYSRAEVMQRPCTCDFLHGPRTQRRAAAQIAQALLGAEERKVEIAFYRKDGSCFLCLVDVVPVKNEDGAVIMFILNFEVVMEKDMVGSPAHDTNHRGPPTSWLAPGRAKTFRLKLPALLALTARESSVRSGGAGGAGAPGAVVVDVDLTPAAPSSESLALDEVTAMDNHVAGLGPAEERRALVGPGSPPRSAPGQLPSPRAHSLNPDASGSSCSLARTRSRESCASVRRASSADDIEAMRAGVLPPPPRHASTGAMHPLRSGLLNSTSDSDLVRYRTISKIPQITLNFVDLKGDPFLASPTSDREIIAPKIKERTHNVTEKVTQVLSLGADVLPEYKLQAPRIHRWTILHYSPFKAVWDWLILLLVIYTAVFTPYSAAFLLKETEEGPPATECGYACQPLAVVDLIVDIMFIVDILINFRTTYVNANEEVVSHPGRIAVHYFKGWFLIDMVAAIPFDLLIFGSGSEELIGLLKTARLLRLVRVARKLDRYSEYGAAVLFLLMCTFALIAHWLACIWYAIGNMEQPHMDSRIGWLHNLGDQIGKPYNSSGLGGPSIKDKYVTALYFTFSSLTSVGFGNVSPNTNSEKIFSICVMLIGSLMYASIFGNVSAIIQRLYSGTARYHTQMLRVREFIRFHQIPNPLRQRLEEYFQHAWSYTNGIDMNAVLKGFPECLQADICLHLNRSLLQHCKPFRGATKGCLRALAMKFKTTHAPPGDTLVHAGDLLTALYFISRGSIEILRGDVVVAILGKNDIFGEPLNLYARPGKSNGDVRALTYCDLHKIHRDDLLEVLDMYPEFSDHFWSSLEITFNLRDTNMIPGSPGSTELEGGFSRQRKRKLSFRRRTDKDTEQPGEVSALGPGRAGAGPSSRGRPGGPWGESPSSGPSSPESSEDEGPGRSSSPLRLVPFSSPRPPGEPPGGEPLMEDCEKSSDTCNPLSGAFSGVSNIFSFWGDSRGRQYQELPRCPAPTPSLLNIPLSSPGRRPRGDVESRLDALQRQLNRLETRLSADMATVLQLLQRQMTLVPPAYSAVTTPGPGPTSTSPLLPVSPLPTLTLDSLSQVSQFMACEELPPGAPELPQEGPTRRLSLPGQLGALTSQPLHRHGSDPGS

For orientation: CC50 means the concentration that lowers cell viability or growth by half. One may read the Papp A→B as how fast a substance crosses the layer from the apical side. A word on the inhibition: it is the relative decrease from the control value, in per cent. Read a low inhibition as a response near the control. For orientation: IC50 means the concentration at which inhibition is half-maximal. For orientation: Emax means the maximal effect, on the per cent scale that the assay sets. In general, inhibition in vivo refers to the relative decrease from the control value, in per cent. `CCc1cccc(CNC(=O)c2nc3cccc(COCc4ccc(C(=O)O)cc4)c3c(=O)[nH]2)c1`: the CC50 at 72 h in series [1] was greater than 40000 nM. In [2], this compound returned a CLH of 35 uL/ml.millig. Also, in series [3], the Papp A→B at 2 h, 20 µM came out at 35 ×10⁻⁶ cm/s. In series [4], the solubility kinetic was less than 1.6 µg/mL. The remaining at 2 h, 1000 ng/ml in [5] worked out at 93.4%. In [6], this compound gave a Fu of 0.2%. For the same compound, the inhibition at 10 µM at CYP2C9 was 55%; against CYP2D6, less than 10%. In addition, the IC50 in [7] is greater than 30000 nM; in the series with Plasmodium falciparum [8], 75 nM; in the series with Plasmodium falciparum [10] it was 33 nM; in the series on Plasmodium falciparum [11], 20 nM; in the series on Plasmodium falciparum [12] it was 19 nM; in the series on Plasmodium falciparum [15], 18 nM. In addition, the Emax with Plasmodium falciparum [9] was found to be 50%. The inhibition in vivo at 50 mg/kg in the series on Plasmodium falciparum [13] was found to be 65%. Moreover, the Activity result in [14] is on record as “Non-Toxic”.
